Bioassay records as filed in PubChem BioAssay.
pPAFAH inh: inhibitors of human plasma PAF acetylhydrolase (pPAFAH) | Q13093 | recombinant pPAFAH, FP-rhodamine probe fluorescence polarization | inhibition, % at 3.39 µM | hit rate 1.5% among 330,000 | AID 463082;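 active means inhibition above the mean inhibition across the screen plus 3 SD, cut at about 25% in these data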;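 further: inhibitors block binding of the rhodamine activity-based probe so polarization drops; 0% = enzyme with DMSO and 100% = wells lacking pPAFAH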
PREPL inhibitor: inhibitors of human prolyl oligopeptidase-like enzyme PREPL. recombinant PREPL, fluorescence polarization activity-based probe. inhibition, % at 5.96 µM. hit rate 0.68% among 320,000. AID 2751; in the data active means inhibition above about 43%;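 further: 0% = enzyme with DMSO and 100% = wells lacking enzyme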
PAFAH2 FP inh: PAFAH2 (human) inhibition | Q99487 | recombinant PAFAH2, FP-rhodamine activity probe, fluorescence polarization | inhibition, % at 3.39 µM | hit rate 0.99% among 340,000 | AID 492956;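 active means inhibition above the mean over all tested compounds plus 3 SD, cut at about 30% in these data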;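 further: inhibitors block probe labeling of enzyme so polarization drops; 0% = enzyme with DMSO and 100% = wells lacking PAFAH2 protein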
PAFAH1B2 inh: blocks human PAF acetylhydrolase 1b catalytic subunit 2; P68402; recombinant PAFAH1B2, FP-rhodamine activity probe, fluorescence polarization; inhibition, % at 3.39 µM; hit rate 1.2% among 340,000;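 active means inhibition above the mean of all tested compounds plus 3 SD, cut at about 24% in these data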;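 further: 0% = enzyme with DMSO and 100% = wells lacking PAFAH1B2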
PAFAH1B3 inh: inhibitors of human PAFAH1B3 | Q15102 | recombinant PAFAH1B3, FP-rhodamine probe, fluorescence polarization | inhibition, % at 3.39 µM | hit rate 0.28% among 340,000 | AID 492972;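 active means inhibition above the screen-wide average of all tested compounds plus 3 SD, cut at about 25% in these data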;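 further: 0% = enzyme with DMSO only and 100% = wells lacking PAFAH1B3 protein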
Apaf1 inhib: human Apaf-1 inhibition; hit rate 0.71% among 330,000; inhibition, % at 20 µM; reconstituted apoptosome caspase-3 activity, DEVD-Rh110 fluorescence; O14727; AID 489030; active means inhibition of at least 40% at 20 µM;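 further: plate controls were DMSO wells for no effect and DEVD-CHO caspase inhibitor wells for full effect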
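Material: reconstituted apoptosome with Apaf-1, cytochrome c, caspase-9, procaspase-3, dATP. Technique: Rh110 fluorescence intensity. Buffer or medium: pH 7.5 Hepes buffer with CHAPS, BSA, DTT. Times: 30 min plus 50 min, RT.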
pPAFAH FP conf: confirmation of human plasma PAF acetylhydrolase (pPAFAH) inhibitors; shares compounds with pPAFAH inh; recombinant pPAFAH, FP-Rh probe fluorescence polarization; inhibition, % at 3.39 µM; hit rate 72% among 2,300; AID 463230;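 active means mean inhibition of the triplicate above the hit cutoff set for the earlier primary screen, cut at about 25% in these data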;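 further: 0% = enzyme with DMSO and 100% = wells lacking pPAFAH enzyme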
Active calls of the source: *; . = no result given. Only some compounds are listed: those with a hit (about 3.5% of all), similar ones and a draw of the others.

SMILES	pPAFAH inh	PREPL inhibitor	PAFAH2 FP inh	PAFAH1B2 inh	PAFAH1B3 inh	Apaf1 inhib	pPAFAH FP conf
COc1ccccc1-c1c(NC(=O)c2ccco2)n(C)c2ccccc2c1=O	2.0	-0.4	.	.	.	-19.4	.
Cc1ccc2c(c1)c1c3n2CCN(C(=O)CN2CCN(C)CC2)C3CCC1 (centres undefined)	3.4	36.4	2.4	6.0	2.5	13.0	.
COCCN=c1scc(-c2ccco2)n1/N=C/c1ccc(O)c(O)c1O	63.8*	24.4	25.0	-8.2	7.9	19.2	66.8*
O=C(C1=C(O)C(=O)N(c2nc3ccc(Cl)cc3s2)C1c1ccco1)c1ccco1 (centres undefined)	48.9*	28.4	28.0	7.3	12.1	21.2	38.4*
Cc1cc(NC(=O)COC(=O)CNS(=O)(=O)c2ccc(C)c(C)c2)no1	6.8	13.7	5.0	6.2	10.7	-5.0	.
CN(C)c1ccc(/C=N\NC(=O)CC#N)cc1	-0.6	1.4	0.2	6.0	3.1	-7.0	.
Cc1nc(S/C(=C/c2ccc(-c3cc(Cl)ccc3C)o2)C(=O)O)n[nH]1	46.8*	15.5	27.5	12.9	25.3	7.1	56.4*
O=C1CCC(C(=O)Nc2cc(C(F)(F)F)ccc2-n2cncn2)=NN1	-5.0	-8.8	1.1	-3.8	4.0	-0.6	.
O=S(=O)(c1cc(O)ccc1O)c1cccc2c(S(=O)(=O)c3cc(O)ccc3O)cccc12	40.5*	0.2	14.6	23.0	21.5	-16.1	28.7*
Cc1ccc(S(=O)(=O)Nc2ccccc2N2CCCCC2)cc1	-1.6	12.6	6.5	11.1	0.2	12.4	.
O=C(COC(=O)c1ccc2c(c1Cl)C(=O)c1ccccc1C2=O)NC1CC1	53.6*	29.7	34.2*	-0.1	8.2	0.6	43.8*
COc1ccc(CNC(=O)CN2C(=O)C3C4C=CC(C4)C3C2=O)cc1 (centres undefined)	3.9	5.6	2.8	4.8	9.7	-7.0	.
O=C(NCc1ccco1)C1CCN(S(=O)(=O)c2cccc([N+](=O)[O-])c2)CC1	4.0	3.1	7.2	4.8	3.2	-0.2	.
Cc1cc(C)c(S(=O)(=O)/N=C2\C=CC(=O)C(Cl)=C2)c(C)c1	65.5*	15.5	30.5*	6.1	12.3	8.7	56.8*
COCCCN1C(=O)C2C(C(=O)Nc3cc(C)cc(C)c3)C3C=CC2(O3)C1C(=O)NC1CCCCC1 (centres undefined)	7.8	-0.9	6.4	-3.2	-1.8	8.8	.
O=C(COC(=O)c1ccc2c(c1Cl)C(=O)c1ccccc1C2=O)NC1CCCCC1	52.8*	16.5	44.4*	-4.5	3.0	11.7	49.9*
O=[N+]([O-])c1c(NCCCO)cc(SCc2ccco2)c2nonc12	59.5*	4.0	1.1	6.2	9.2	9.7	-2.2
CC[C@H]1c2[nH]c3ccccc3c2C[C@H]2C(=O)N(c3ccc(F)cc3)C(=O)N21	-0.7	23.4	0.7	7.2	4.4	9.7	.
CN(CC(=O)Nc1ccc(N2CCOCC2)cc1)CC(=O)Nc1ccc(N2CCOCC2)cc1	41.7*	0.5	4.2	4.0	0.3	-8.0	35.0*
CSCCC(NC(=O)c1ccccc1)C(=O)N(C)CC(=O)Nc1ccc(N2CCOCC2)cc1 (centres undefined)	35.9*	1.6	9.4	2.6	4.5	2.1	31.6*
COc1ccc(CN2C(=O)c3ccccc3C2C(=O)NC2CCCC2)c(OC)c1 (centres undefined)	0.9	10.5	3.1	6.3	-1.1	-7.9	.
NN1C(=O)/C(=C\c2ccco2)SC1=S	41.6*	19.5	.	.	.	-11.6	1.7
COC(=O)CCC(=O)OC1(C)C(=O)C2=COC(c3ccc(OC)cc3)=CC2=C(Br)C1=O (centres undefined)	35.2*	11.0	.	.	.	0.7	20.7
Cc1ccc(C(=O)N/N=C\c2ccc(Br)o2)o1	-3.9	1.9	2.7	4.2	3.8	-16.4	.
CCCn1nnnc1SCC(=O)N1C(C)CCCC1C (centres undefined)	-1.1	6.4	2.9	-2.1	-8.5	-5.3	.
SMILES	pPAFAH inh	PREPL inhibitor	PAFAH2 FP inh	PAFAH1B2 inh	PAFAH1B3 inh	Apaf1 inhib	pPAFAH FP conf
Cc1ccc(-c2nc3ccccc3[nH]2)cc1NC(=O)c1sc2cc(Cl)ccc2c1Cl	-14.8	8.4	-53.3	-26.4	-47.2	11.8	.
O=C(CC1C(=O)NCCN1Cc1ccccc1C(F)(F)F)NC1CCCCCC1 (centres undefined)	7.4	0.2	-4.8	-1.5	0.9	14.2	.
CC(Oc1ccccc1)C(=O)N=C1SC2CS(=O)(=O)CC2N1c1ccc(F)cc1 (centres undefined)	2.7	-2.1	-6.9	-2.3	-2.5	2.9	.
CC(=O)OCCNc1cc(SCc2ccco2)c2nonc2c1[N+](=O)[O-]	57.8*	0.0	11.4	-2.8	7.5	.	6.5
O=C(COC(=O)/C=C/c1cccc(F)c1)NNC(=O)c1ccccc1	9.9	-5.3	4.8	1.3	-1.1	-3.6	.
CCCNC(=O)c1ccc(N2CC3CC(C2)c2cccc(=O)n2C3)c(NC(=O)Nc2ccc(CC)cc2)c1 (centres undefined)	87.9*	13.5	19.3	-1.7	4.0	17.1	92.0*
Fc1ccc(NC(=S)Nc2ccccc2Cl)cc1	3.1	-2.2	-2.6	4.6	-1.8	-8.4	.
CCc1c(C)nc2ncnn2c1N1CCCC(C(=O)NCc2ccco2)C1 (centres undefined)	57.3*	8.2	0.6	-0.9	-7.0	-2.8	3.6
CC(C)C(C)NC(=O)COC(=O)C1CCN(S(=O)(=O)c2ccc3c(c2)OCCO3)CC1 (centres undefined)	38.0*	-0.8	9.0	4.2	0.2	5.4	10.5
O=C(N[C@H]1CCCCNC1=O)c1cc(COc2ccc(F)cc2F)on1	12.0	7.6	0.5	2.3	8.0	-1.3	.
Brc1ccc2c(c1)OCCOCCOc1cc(Br)ccc1OCCOCCOCCO2	68.2*	5.7	2.2	5.5	4.8	17.3	59.5*
Cc1cccc(NS(=O)(=O)c2ccc(C)c(C(=O)OCC(=O)Nc3cc(C)on3)c2)c1	67.7*	-5.6	-5.7	4.4	4.8	0.9	62.4*
CC(C)(C)C(=O)Nc1scc(-c2ccc(-c3ccccc3)cc2)c1C(=O)O	42.6*	7.3	0.1	7.8	0.9	10.5	24.8*
CN(C)c1ccc(NC2=C([N+](=O)[O-])CS(=O)(=O)C2)cc1	39.4*	15.2	3.3	1.6	12.5	-17.3	6.7
Nc1ccc(C(=O)O)c(O)c1	12.1	10.8	-7.8	3.4	1.7	-13.3	.
COc1ccc(Cl)cc1C(=O)NNC(=O)c1[nH]c(C)c(C(C)=O)c1C	54.4*	13.9	5.5	-2.3	10.2	7.9	6.5
CCOC(=O)Cc1cc(=O)n2[nH]c(-c3ccccc3)c(-c3ccccc3)c2n1	42.9*	1.7	-3.6	-4.8	-18.0	-30.2	19.1
